Laboratory results published in ChEMBL document CHEMBL1138195, “Highly chiral muscarinic ligands: the discovery of (2S,2'R,3'S,5'R)-1-methyl-2-(2-methyl-1,3-oxathiolan-5-yl)pyrrolidine 3-sulfoxide methyl iodide, a potent, functionally selective, M2 partial agonist” (J Med Chem, 2006).

What was measured:
[1] = biological target: T1, Muscarinic acetylcholine receptor M4 (Homo sapiens, UniProt P08173); assay: Binding affinity to cloned human muscarinic M4 receptor expressed in CHO cells; assay type: cell-based
T1 sequence (P08173 whole entry): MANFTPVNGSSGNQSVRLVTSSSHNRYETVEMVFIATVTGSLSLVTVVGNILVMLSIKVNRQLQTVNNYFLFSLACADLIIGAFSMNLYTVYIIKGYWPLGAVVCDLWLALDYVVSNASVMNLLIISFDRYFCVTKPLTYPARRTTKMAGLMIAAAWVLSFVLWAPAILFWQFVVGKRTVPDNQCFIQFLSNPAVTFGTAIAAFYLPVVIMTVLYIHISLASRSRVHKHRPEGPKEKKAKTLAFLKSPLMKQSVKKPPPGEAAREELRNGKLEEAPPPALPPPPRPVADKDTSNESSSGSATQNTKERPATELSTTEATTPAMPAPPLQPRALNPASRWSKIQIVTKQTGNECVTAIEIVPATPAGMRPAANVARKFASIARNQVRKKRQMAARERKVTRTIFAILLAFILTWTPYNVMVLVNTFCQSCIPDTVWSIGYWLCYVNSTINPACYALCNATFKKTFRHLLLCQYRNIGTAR
Outline: (§1)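 Membranes from CHO cells stably expressing human hm2, hm4 or hm5 receptors, at 70, 50 and 25 µg/mL protein respectively. 0.2 nM [3H]NMS displaced by unlabelled ligand for 120 min at room temperature, in 25 mM sodium phosphate with 5 mM MgCl2, pH 7.4. Rapid filtration, then scintillation counting. Mean of at least three experiments.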

[2] = biological target: T2, Muscarinic acetylcholine receptor M5 (Homo sapiens, UniProt P08912); assay: Binding affinity to cloned human muscarinic M5 receptor expressed in CHO cells; assay type: cell-based; outline: as §1
T2 sequence (P08912 whole entry): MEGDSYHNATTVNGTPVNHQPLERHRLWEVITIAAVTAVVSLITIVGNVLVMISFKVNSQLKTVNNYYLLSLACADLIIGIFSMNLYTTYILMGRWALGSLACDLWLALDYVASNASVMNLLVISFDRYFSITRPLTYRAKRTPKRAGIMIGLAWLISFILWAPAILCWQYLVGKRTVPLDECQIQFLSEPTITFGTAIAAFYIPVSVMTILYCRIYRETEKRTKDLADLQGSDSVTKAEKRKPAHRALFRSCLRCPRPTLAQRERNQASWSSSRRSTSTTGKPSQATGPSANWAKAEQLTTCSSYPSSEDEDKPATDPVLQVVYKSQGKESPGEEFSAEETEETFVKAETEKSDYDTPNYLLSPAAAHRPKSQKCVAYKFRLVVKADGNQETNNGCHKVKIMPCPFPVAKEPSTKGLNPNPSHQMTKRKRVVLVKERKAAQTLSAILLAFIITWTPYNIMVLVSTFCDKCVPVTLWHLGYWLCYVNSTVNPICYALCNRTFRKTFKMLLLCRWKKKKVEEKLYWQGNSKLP

[3] = biological target: T3, Muscarinic acetylcholine receptor M4 (Homo sapiens) (UniProt P08173); assay: Agonist potency at muscarinic M4 receptor in guinea pig lung strips; assay type: functional; settings: Cavia porcellus, target entry is the homologue from another species
T3 sequence (whole entry): T1 sequence (P08173 whole entry)
Outline: (§2)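 Isolated guinea pig tissue contractions, measured against arecaidine propargyl ester control curves. Agonists: cumulative dose-response curve after a 30 min wash, responses as % of the control maximum. Antagonists: 60 min incubation, then a new agonist curve. Parallel time-control tissues were run. Values expressed as pD2 (-log ED50) with intrinsic activity, or as pKb (-log Kb).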

[4] = biological target: Muscarinic acetylcholine receptor M3 (Homo sapiens, UniProt P20309); assay: Binding affinity to cloned human muscarinic M3 receptor expressed in CHO cells; assay type: cell-based
Chain of Muscarinic acetylcholine receptor M3 (P20309 whole entry): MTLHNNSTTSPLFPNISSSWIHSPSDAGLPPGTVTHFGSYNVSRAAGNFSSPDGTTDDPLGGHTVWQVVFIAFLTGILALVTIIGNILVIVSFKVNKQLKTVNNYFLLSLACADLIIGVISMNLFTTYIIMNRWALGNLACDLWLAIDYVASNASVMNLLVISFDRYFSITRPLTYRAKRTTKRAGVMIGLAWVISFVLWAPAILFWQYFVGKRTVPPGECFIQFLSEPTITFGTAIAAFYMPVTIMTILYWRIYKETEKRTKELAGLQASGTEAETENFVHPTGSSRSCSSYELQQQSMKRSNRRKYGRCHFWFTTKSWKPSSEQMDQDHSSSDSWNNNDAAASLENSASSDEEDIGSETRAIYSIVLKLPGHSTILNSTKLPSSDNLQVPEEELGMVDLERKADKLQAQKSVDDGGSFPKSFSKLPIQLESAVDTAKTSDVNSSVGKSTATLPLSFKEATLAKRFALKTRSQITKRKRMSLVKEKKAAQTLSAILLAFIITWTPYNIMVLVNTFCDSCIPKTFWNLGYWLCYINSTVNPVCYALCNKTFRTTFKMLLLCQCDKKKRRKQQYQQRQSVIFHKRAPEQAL

[5] = biological target: T4, Muscarinic acetylcholine receptor M1 (Homo sapiens) (UniProt P11229); assay: Agonist potency at muscarinic M1 receptor in rabbit vas deferens; assay type: functional, tissue-based; settings: Oryctolagus cuniculus, target entry is the homologue from another species
T4 sequence (whole entry): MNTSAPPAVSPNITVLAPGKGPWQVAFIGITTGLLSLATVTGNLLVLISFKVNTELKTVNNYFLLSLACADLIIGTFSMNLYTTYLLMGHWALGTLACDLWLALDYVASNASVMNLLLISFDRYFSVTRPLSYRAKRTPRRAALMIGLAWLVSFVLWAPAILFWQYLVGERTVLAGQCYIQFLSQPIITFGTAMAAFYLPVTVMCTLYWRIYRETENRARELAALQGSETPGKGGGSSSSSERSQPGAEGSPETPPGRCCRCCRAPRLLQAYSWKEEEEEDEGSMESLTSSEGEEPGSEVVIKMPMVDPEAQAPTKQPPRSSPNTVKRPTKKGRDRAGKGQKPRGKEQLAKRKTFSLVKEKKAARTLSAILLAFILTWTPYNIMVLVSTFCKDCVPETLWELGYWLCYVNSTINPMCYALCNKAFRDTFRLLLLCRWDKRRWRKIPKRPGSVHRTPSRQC
Outline: (§3)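 Field-stimulated (0.1 ms, 2 Hz, 10-15 V), contractions recorded isometrically after 1 h equilibration. Cumulative dose-response curves against p-Cl-McN-A-343 reference. Antagonists incubated 60 min before the repeat curve. Reported as pD2 (-log ED50) with intrinsic activity, or as pKb.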

[6] = biological target: T5, Muscarinic acetylcholine receptor M2 (Homo sapiens, UniProt P08172); assay: Binding affinity to cloned human muscarinic M2 receptor expressed in CHO cells; assay type: cell-based; outline: as §1
T5 sequence (P08172 whole entry): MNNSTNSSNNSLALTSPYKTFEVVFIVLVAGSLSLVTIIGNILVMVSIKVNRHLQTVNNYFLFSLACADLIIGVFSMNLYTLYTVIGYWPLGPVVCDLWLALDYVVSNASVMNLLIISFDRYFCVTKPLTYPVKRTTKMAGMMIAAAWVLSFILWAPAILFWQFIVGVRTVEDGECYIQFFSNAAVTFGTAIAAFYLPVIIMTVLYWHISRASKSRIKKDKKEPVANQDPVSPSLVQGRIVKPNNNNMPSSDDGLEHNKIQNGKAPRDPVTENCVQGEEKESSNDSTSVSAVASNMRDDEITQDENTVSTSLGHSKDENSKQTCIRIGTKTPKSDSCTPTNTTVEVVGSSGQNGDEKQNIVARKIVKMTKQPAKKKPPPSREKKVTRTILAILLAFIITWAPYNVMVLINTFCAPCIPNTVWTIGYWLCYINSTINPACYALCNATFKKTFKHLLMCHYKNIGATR

[7] = biological target: Muscarinic acetylcholine receptor M3 (Cavia porcellus) (UniProt Q8VH26); assay: Agonist potency at muscarinic M3 receptor in guinea pig ileum; assay type: functional, tissue-based; outline: as §2
Chain of Muscarinic acetylcholine receptor M3 (Cavia porcellus) (Q8VH26 1-587): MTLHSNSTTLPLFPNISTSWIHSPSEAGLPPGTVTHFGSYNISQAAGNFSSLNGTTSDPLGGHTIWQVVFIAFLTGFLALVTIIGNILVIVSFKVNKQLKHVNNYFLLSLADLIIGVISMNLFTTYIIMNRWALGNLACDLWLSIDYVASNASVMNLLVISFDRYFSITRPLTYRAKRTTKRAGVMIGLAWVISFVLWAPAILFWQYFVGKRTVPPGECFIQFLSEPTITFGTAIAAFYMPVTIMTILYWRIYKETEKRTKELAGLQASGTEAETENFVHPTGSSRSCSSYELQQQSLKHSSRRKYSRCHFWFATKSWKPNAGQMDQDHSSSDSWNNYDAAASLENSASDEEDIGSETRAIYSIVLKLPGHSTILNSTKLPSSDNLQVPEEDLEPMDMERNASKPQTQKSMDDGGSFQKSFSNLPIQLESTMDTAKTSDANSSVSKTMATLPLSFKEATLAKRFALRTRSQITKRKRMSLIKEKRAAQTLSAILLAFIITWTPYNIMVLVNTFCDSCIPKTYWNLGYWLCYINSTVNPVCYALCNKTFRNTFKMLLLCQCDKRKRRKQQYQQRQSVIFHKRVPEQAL

[8] = biological target: T6, Muscarinic acetylcholine receptor M1 (Homo sapiens, UniProt P11229); assay: Binding affinity to cloned human muscarinic M1 receptor expressed in CHO cells; assay type: cell-based
T6 sequence (P11229 whole entry): T4 sequence (whole entry)

[9] = biological target: T7, Muscarinic acetylcholine receptor M2 (Homo sapiens) (UniProt P08172); assay: Agonist potency at muscarinic M2 receptor in guinea pig atrium; assay type: functional, tissue-based; settings: Cavia porcellus; Cardiac atrium; target entry is the homologue from another species
T7 sequence (whole entry): T5 sequence (P08172 whole entry)
Outline: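 Guinea pig left atria in PSS at 30 °C, paced by square-wave pulses (1 ms, 1 Hz, 5-10 V). Inotropic force recorded isometrically after 2 h equilibration, with cumulative dose-response curves to arecaidine propargyl ester as reference. Antagonists incubated 60 min after a 30 min wash, then the curve was repeated. Values given as pD2 with intrinsic activity, or as pKb.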

[10] = biological target: T7, Muscarinic acetylcholine receptor M2 (Homo sapiens); assay: Efficacy of agonist at muscarinic M2 receptor in guinea pig atrium as ratio of Ka/ED50; assay type: functional, tissue-based; settings: Cavia porcellus; Cardiac atrium; target entry is the homologue from another species
Outline: (§4)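 Functional affinity constants (Ka) obtained in the atrium and ileum preparations. Full agonists: Furchgott-Bursztyn method. Partial agonists: Waud method, comparing their concentration-response curves with arecaidine propargyl ester, with equieffective concentrations read graphically. Ka was then related to ED50.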

[11] = biological target: Muscarinic acetylcholine receptor M3 (Cavia porcellus) (UniProt Q8VH26); assay: Efficacy of agonist at muscarinic M3 receptor in guinea pig ileum as ratio of Ka/ED50; assay type: functional, tissue-based; outline: as §4
[12] = biological target: T4, Muscarinic acetylcholine receptor M1 (Homo sapiens); assay: Antagonist affinity at muscarinic M1 receptor in rabbit vas deferens; assay type: functional, tissue-based; settings: Oryctolagus cuniculus, target entry is the homologue from another species; outline: as §3
[13] = biological target: T3, Muscarinic acetylcholine receptor M4 (Homo sapiens); assay: Antagonist affinity at muscarinic M4 receptor in guinea pig lung strips; assay type: functional; settings: Cavia porcellus, target entry is the homologue from another species; outline: as §2

Compound | Ki [1] [nM] | Ki [2] [nM] | pD2 [3] | Ki [4] [nM] | pD2 [5] | Ki [6] [nM] | Activity [7] | pD2 [7] | Ki [8] [nM] | Activity [9] | pD2 [9] | Ratio [10] | Ratio [11] | -logKa [7] | pKb [12] | pKb [13] | -logKa [9]
C#CCOC(=O)C1=CCCN(C)C1 [ARECAIDINE PROPARGYL ESTER] | 977 | 933 | 5.56 | 851 | 7.14 | 87.1 | 1 | 7.64 | 1230 | 1 | 8.67 | – | – | – | – | – | –
C[N+](C)(C)CC#CCOC(=O)Nc1ccc(Cl)cc1 | 9120 | 3800 | – | 2400 | 6.33 | 3240 | – | – | 1950 | – | – | – | – | – | – | – | –
C[C@@H]1O[C@H]([C@H]2CCC[N+]2(C)C)C[S@@+]1[O-] | > 100000 | > 100000 | – | > 100000 | – | 9330 | 1 | 5.58 | > 100000 | 0.58 | 6.11 | 12 | 7 | 4.87 | < 5 | < 5 | 5.11
